Data reported in ChEMBL document CHEMBL4038269, “Design, synthesis and evaluation of novel feruloyl-donepezil hybrids as potential multitarget drugs for the treatment of Alzheimer's disease” (Eur J Med Chem, 2017).
Calls of active or inactive are those of the source.

Experiments:
[1] = tested on: SH-SY5Y; assay: Antioxidant activity in human SH-SY5Y cells assessed as reduction in H2O2-induced reactive oxygen species formation at 20 uM pretreated for 24 hrs followed by H2O2 addition measured after 30 mins DCFH-DA probe based fluorescence assay; format: functional, cell-based
In short: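 SH-SY5Y cells treated 24 h with compound (20 µM in figure), then exposed to 100 µM H2O2 for 30 min. Intracellular ROS read with DCFH-DA probe (10 µg/mL, 30 min preload) at ex 485/em 535 nm. Expressed as % of control cells; mean ± SD, three independent experiments.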

[2] = tested on: SH-SY5Y; assay: Iron chelating activity in human SH-SY5Y cells assessed as reduction in FeSO4/H2O2-induced reactive oxygen species formation at 10 to 20 uM after 30 mins by DCFH-DA probe based fluorescence assay; format: functional, cell-based
In short: (§1)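 SH-SY5Y cells seeded at 3 x 10^4 cells/well and preloaded with DCFH-DA (10 µg/mL, 30 min, room temperature). Then given compound (5, 10, 20 µM) with FeSO4/H2O2 or CuSO4/H2O2 for 30 min; metal 25 µM and H2O2 100 µM per figure legend. Fluorescence read at ex 485/em 535 nm, arbitrary units. Mean ± SD of three experiments.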

[3] = tested on: Mus musculus; assay: In vivo inhibition of 5-LOX activity in carrageenan-induced Swiss mouse serum at 100 umol/kg, po pretreated for 1 hr followed by carrageenan challenge after 3 hrs by ELISA relative to control; format: functional
In short: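 Male Swiss mice given oral drug (100 µmol/kg) or vehicle 1 h before intraplantar carrageenan (legend: 400 µg/paw). At 3 h, animals anaesthetised with chloral hydrate and cardiac blood taken. Serum separated (1500 rpm, 20 min) and frozen at -70 °C. COX-1, COX-2 and 5-LOX measured by specific sandwich ELISA at 450 nm. Expressed as % enzymatic activity, mean ± SEM, n=8.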

[4] = tested on: Mus musculus; assay: Neurotoxicity in Swiss mouse assessed as induction of motor impairment at 100 umol/kg, po measured after 1 hr by open filed test; format: toxicity, organism-based; settings: in vivo
In short: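 Male Swiss mice (n=8) given vehicle or compound orally 1 h before open-field test. Crossings of the central four and peripheral 12 squares counted separately.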

[5] = tested on: Mus musculus; assay: Antiinflammatory activity in formalin-induced nociception Swiss mouse model assessed as reduction in time spent licking formalin injected hind paw during inflammatory phase at 100 umol/kg, po pretreated for 1 hr followed by formalin challenge measured after 20 to 30 mins; format: functional, organism-based
In short: (§2)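 Male Swiss mice (22-28 g), n=8 per group, given oral vehicle (saline + DMSO 2%) or 100 µmol/kg 1 h before formalin (5% in 0.9% saline, 20 µl) into the right hind paw sub-plantar region. Morphine 39 µmol/kg i.p. was given 30 min before. Paw-licking time recorded at 0–5 min (neurogenic phase) and 20–30 min (inflammatory phase).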

[6] = Selectivity ratio of IC50 for equine serum BuChE to IC50 Electrophorus electricus AChE
[7] = tested on: SH-SY5Y; assay: Copper chelating activity in human SH-SY5Y cells assessed as reduction in CuSO4/H2O2-induced reactive oxygen species formation at 10 to 20 uM after 30 mins by DCFH-DA probe based fluorescence assay; format: functional, cell-based; in short: as §1
[8] = tested on: Mus musculus; assay: Antiinflammatory activity in formalin-induced nociception Swiss mouse model assessed as reduction in time spent licking formalin injected hind paw during neurogenic phase at 100 umol/kg, po pretreated for 1 hr followed by formalin challenge measured up to 5 mins; format: functional, organism-based; in short: as §2
[9] = target: Cholinesterase (Equus caballus, UniProt P81908); assay: Inhibition of equine serum BuChE using butyrylthiocholine iodide as substrate pretreated for 10 mins followed by substrate addition measured at 12 secs interval for 5 mins by Ellman's method
In short: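 Ellman assay in 0.1 M sodium phosphate pH 7.4, enzyme 0.5 U/mL, DTNB 10 mM; concentration series preincubated 10 min before butyrylthiocholine iodide ([…]); A412 over 5 min at 12 s intervals. IC50 from fitted concentration-response curves, geometric mean of independent experiments, each in triplicate; DMSO ≤0.2% final.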

[10] = tested on: SH-SY5Y; assay: Neuroprotective activity in human SH-SY5Y cells assessed as reduction in amyloid beta (1 to 42)-induced early vacuole formation at 20 uM after 4 hrs by MTT dye based microscopic method; format: functional, cell-based
In short: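 SH-SY5Y cells seeded at 3 x 10^4 cells/well, grown 24 h. Treated with compound (20 µM) plus Aβ1-42 oligomers (10 µM) for 4 h at 37 °C. Oligomers were prepared from HFIP-treated, DMSO-dissolved peptide and checked by TEM. MTT (5 mg/mL in PBS) added for 2 h. Cells inspected by light microscopy for needle-like exocytosed formazan crystals.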

[11] = tested on: SH-SY5Y; assay: Antioxidant activity in human SH-SY5Y cells assessed as increase in GSH level at 20 uM after 24 hrs by MCB probe based assay relative to control; format: functional
In short: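 SH-SY5Y cells (DMEM, 10% FBS, 37 °C, 5% CO2) seeded at 2 x 10^4 cells/well and grown 24 h. Treated with 20 µM compound for 3-24 h. Then 50 µM monochlorobimane in PBS for 30 min at 37 °C. GSH fluorescence read at ex 360/em 465 nm, as % of control cells. Mean ± SD of three independent experiments.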

[12] = tested on: SH-SY5Y; assay: Neuroprotective activity in human SH-SY5Y cells assessed as reduction in amyloid beta (1 to 42)-induced late neuronal death at 20 uM after 24 hrs by propidium iodide staining based fluorescence microscopic method; format: functional, cell-based
In short: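 SH-SY5Y cells at 5×10^3 cells/well, grown 24 h, then compound (20 µM) with Aβ1-42 oligomers for 24 h at 37 °C; oligomers 10 µM in methods, 20 µM in legend. Stained with propidium iodide (25 µg/mL in PBS) for 10 min. Four random fields of 50–100 cells scored by fluorescence microscopy; dead cells % = PI-positive/total × 100.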

[13] = tested on: Mus musculus; assay: Antinociceptive activity in carrageenan-induced Swiss mouse model of mechanical hyperalgesia at 100 umol/kg, po pretreated for 1 hr followed by carrageenan challenge measured at 3 hrs to 7 hrs post dose by Von Frey filament assay; format: functional, organism-based
In short: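 Male Swiss mice (n=8) dosed orally with 100 µmol/kg or vehicle 1 h before intraplantar carrageenan (100 µg/paw). Mechanical threshold measured by up-and-down Von Frey method after 60 min acclimation on a wire screen. Started at 0.4 g filament, ≥6 trials at 10 s intervals, about 4 s per application. Reported as mean threshold in grams ± SEM.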

[14] = target: Acetylcholinesterase (Electrophorus electricus, UniProt O42275); assay: Non-competitive inhibition of Electrophorus electricus AChE using acetylthiocholine iodide as substrate pretreated for 10 mins followed by substrate addition measured at 12 secs interval for 5 mins by Ellman's method
[15] = tested on: Mus musculus; assay: Anti-inflammatory activity in Swiss mouse assessed as reduction in carrageenan-induced paw edema at 100 umol/kg, po pretreated for 1 hr followed by carrageenan challenge after 3 hrs by plethysmometer; format: functional, organism-based
In short: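 Adult male Swiss mice (22-28 g), fasted overnight, given vehicle (DMSO 2% in sterile saline) or 100 µmol/kg orally 1 h before intraplantar carrageenan. Methods give 400 µg/20 µl and n=10 per group; figure legend gives 100 µg/paw and n=8. Right hind paw volume read by plethysmometer at 1, 3 and 5 h. Reported as change in µL from basal volume, mean ± SEM.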

Cholinesterase, sequence (P81908 whole entry): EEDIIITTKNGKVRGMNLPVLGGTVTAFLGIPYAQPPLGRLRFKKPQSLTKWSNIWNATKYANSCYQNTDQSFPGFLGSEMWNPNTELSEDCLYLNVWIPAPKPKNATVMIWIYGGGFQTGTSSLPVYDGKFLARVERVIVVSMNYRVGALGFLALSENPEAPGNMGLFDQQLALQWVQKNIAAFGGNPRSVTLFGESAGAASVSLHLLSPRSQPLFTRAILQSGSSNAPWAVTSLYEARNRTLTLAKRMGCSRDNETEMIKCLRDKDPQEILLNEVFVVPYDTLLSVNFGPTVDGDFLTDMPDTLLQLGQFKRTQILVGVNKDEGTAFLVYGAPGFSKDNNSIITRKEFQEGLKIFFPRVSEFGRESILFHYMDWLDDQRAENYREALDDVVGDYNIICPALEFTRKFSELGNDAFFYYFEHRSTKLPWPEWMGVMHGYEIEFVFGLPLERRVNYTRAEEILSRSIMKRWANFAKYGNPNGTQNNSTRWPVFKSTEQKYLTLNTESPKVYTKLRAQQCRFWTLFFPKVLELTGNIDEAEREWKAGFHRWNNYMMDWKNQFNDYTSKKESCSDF
Acetylcholinesterase, sequence (O42275 whole entry): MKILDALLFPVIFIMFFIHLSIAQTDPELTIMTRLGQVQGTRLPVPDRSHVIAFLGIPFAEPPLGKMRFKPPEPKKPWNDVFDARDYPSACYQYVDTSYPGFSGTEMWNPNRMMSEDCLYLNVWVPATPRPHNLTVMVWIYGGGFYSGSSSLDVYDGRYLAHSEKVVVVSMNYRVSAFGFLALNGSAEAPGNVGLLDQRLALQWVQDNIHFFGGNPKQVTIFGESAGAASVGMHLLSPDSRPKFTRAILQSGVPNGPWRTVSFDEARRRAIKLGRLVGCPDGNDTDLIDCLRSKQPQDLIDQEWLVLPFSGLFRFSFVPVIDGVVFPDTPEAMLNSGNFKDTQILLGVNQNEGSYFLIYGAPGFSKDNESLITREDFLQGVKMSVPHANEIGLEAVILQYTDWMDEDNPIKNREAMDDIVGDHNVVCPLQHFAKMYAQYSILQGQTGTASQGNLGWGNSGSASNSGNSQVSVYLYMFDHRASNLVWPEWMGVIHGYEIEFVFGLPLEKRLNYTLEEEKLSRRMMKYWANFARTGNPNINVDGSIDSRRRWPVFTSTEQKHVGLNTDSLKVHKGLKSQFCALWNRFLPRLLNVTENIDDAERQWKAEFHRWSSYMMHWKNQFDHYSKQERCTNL

Question: Which results are given for `COc1cc(/C=C/C(=O)OCC2CCN(Cc3ccccc3)CC2)ccc1O`?
Answer: Activity [1]: Active; Activity [2]: Active; inhibition in vivo at 100 µmol/kg [3]: 30%; Activity [4]: Non-Toxic; Activity [5]: Active; Ratio IC50 [6]: 53; Activity [7]: Active; Activity [8]: Active; IC50 [9]: 25 µM; Activity [10]: inactive; fold change (FC) [11]: 1.4; Activity [12]: Active; Activity [13]: Active; Ki [14]: 1.04 µM; Activity [15]: Active
